According to ChEMBL document CHEMBL1152413, “Glucose-based spiro-heterocycles as potent inhibitors of glycogen phosphorylase” (Bioorg Med Chem, 2009):
Values belong to the molecule of their own block, whether it stands above or below them. Active and inactive are the calls of the source. No cut-off for these calls is given here.

Experiments:
[1] = target: T1, Glycogen phosphorylase, muscle form (Oryctolagus cuniculus, UniProt P00489)
T1 sequence (P00489 whole entry): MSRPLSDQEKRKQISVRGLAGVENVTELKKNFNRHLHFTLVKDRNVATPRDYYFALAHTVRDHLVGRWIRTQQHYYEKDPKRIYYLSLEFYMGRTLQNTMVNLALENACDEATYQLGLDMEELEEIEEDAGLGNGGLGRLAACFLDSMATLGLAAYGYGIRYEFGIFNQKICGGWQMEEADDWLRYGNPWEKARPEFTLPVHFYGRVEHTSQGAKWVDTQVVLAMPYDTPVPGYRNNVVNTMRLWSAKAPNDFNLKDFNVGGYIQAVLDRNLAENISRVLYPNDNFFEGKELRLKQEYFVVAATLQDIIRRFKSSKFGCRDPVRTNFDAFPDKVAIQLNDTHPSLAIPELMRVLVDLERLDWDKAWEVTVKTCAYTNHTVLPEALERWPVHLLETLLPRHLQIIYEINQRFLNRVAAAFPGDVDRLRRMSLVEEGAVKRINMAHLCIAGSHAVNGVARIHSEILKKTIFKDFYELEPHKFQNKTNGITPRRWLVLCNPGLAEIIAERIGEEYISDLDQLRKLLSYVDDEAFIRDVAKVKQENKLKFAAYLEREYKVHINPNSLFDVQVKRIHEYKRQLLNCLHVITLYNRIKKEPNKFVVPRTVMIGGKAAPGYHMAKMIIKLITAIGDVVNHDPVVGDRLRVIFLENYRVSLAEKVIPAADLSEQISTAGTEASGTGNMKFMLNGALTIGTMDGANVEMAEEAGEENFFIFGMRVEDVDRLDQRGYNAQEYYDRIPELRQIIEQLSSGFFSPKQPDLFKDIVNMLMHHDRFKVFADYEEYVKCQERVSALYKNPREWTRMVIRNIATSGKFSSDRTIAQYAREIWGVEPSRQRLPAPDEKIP

[2] = target: T2, Glycogen phosphorylase, muscle form (Oryctolagus cuniculus) (UniProt P00489); test: Inhibition of rabbit muscle glycogen phosphorylase b at 625 uM by Lineweaver-Burke plot analysis
T2 sequence (whole entry): T1 sequence (P00489 whole entry)
How it was run: (§1)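 Glycogen phosphorylase b isolated from rabbit skeletal muscle (Fischer–Krebs method with dithiothreitol in place of L-cysteine), recrystallized at least three times. Assayed in glycogen-synthesis direction with α-D-glucose-1-phosphate 2–20 mM, glycogen 1% w/v and AMP 1 mM held constant. Inhibitors were dissolved in DMSO and diluted into 50 mM triethanolamine, 1 mM EDTA, 1 mM DTT, keeping final DMSO below 1%. Activities were analysed as Lineweaver–Burk plots by nonlinear fitting.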

[3] = target: T1, Glycogen phosphorylase, muscle form; test: Inhibition of rabbit muscle glycogen phosphorylase b by Lineweaver-Burke plot analysis
How it was run: as §1

[4] = Solubility in DMSO; assay type: physicochemical
[5] = target: T2, Glycogen phosphorylase, muscle form (Oryctolagus cuniculus); test: Inhibition of rabbit muscle glycogen phosphorylase b at 312.5 uM by Lineweaver-Burke plot analysis
How it was run: as §1

SMILES: OC[C@H]1O[C@@H](S/C(=N\O)c2ccncc2)[C@H](O)[C@@H](O)[C@@H]1O
inhibition [2]: inactive

SMILES: O=[N+]([O-])c1ccc(/C(=N\O)N[C@@H]2O[C@H](CO)[C@@H](O)[C@H](O)[C@H]2O)cc1
inhibition [2]: inactive

SMILES: OC[C@H]1O[C@@H](S/C(=N\O)c2ccc3ccccc3c2)[C@H](O)[C@@H](O)[C@@H]1O
solubility [4]: Insoluble

SMILES: O=[N+]([O-])c1ccc(/C(=N/O)S[C@@H]2O[C@H](CO)[C@@H](O)[C@H](O)[C@H]2O)cc1
IC50 [3]: > 10000 µM

SMILES: COc1ccc(/C(=N/O)S[C@@H]2O[C@H](CO)[C@@H](O)[C@H](O)[C@H]2O)cc1
inhibition [5]: inactive

SMILES: N#Cc1ccc(/C(=N/O)S[C@@H]2O[C@H](CO)[C@@H](O)[C@H](O)[C@H]2O)cc1
inhibition [2]: inactive

SMILES: OC[C@H]1O[C@@H](S/C(=N\O)c2ccc(-c3ccccc3)cc2)[C@H](O)[C@@H](O)[C@@H]1O
solubility [4]: Insoluble

SMILES: N#Cc1ccc(/C(=N\O)N[C@@H]2O[C@H](CO)[C@@H](O)[C@H](O)[C@H]2O)cc1
Ki [1]: 1800 µM

Second part, the molecule after the results:

Ki [1]: 8.2 µM
SMILES: COc1ccc(C2=NO[C@]3(O[C@H](CO)[C@@H](O)[C@H](O)[C@H]3O)S2)cc1

IC50 [3]: 700 µM
SMILES: N#Cc1ccc(C2=NO[C@]3(O[C@H](CO)[C@@H](O)[C@H](O)[C@H]3O)S2)cc1

IC50 [3]: 250 µM
SMILES: O=[N+]([O-])c1ccc(C2=NO[C@]3(O[C@H](CO)[C@@H](O)[C@H](O)[C@H]3O)S2)cc1

inhibition [2]: inactive
SMILES: OC[C@H]1O[C@@]2(ON=C(c3ccncc3)S2)[C@H](O)[C@@H](O)[C@@H]1O

IC50 [3]: 250 µM
SMILES: OC[C@H]1O[C@]2(ON=C(c3ccc(-c4ccccc4)cc3)S2)[C@H](O)[C@@H](O)[C@@H]1O

Ki [1]: 48 µM
SMILES: OC[C@H]1O[C@]2(ON=C(c3ccc(F)cc3)S2)[C@H](O)[C@@H](O)[C@@H]1O
